In ChEMBL document CHEMBL1129042, “Discovery of novel retinoic acid receptor agonists having potent antiproliferative activity in cervical cancer cells” (J Med Chem, 1996):

Experiments:
[1] = target: T1, Retinoic acid receptor gamma (Homo sapiens) (UniProt P13631); experiment: Percent transcriptional activation relative to ATRA in CV-1 cells expressing Retinoic acid receptor RAR gamma; format: functional, cell-based
T1 sequence (whole entry): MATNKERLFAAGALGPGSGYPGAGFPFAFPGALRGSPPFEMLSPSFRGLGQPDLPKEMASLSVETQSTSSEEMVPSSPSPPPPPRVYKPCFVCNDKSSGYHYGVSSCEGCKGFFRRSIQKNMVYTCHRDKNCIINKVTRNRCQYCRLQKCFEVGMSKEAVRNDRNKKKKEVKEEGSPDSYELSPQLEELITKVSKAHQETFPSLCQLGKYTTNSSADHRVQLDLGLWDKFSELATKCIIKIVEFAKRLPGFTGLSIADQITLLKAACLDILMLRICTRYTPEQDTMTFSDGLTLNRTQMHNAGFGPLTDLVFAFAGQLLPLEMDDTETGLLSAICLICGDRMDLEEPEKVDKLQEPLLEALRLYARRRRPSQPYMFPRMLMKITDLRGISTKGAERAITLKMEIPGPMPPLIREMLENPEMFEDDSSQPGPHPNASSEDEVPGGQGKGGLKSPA
Method in brief: (§1)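 Cotransfection transactivation assay in CV-1 cells. Full dose-response curves ran from 10^-12 to 10^-5 M. Efficacy is expressed as percent of the ATRA response, with ATRA set at 100%. Values are mean ± SEM of at least three separate experiments, each with triplicate determinations.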

[2] = target: T2, Retinoic acid receptor RXR-beta (Homo sapiens) (UniProt P28702); experiment: Percent transcriptional activation relative to ATRA in CV-1 cells expressing Retinoid X receptor RXR beta; format: functional, cell-based; method in brief: as §1
T2 sequence (whole entry): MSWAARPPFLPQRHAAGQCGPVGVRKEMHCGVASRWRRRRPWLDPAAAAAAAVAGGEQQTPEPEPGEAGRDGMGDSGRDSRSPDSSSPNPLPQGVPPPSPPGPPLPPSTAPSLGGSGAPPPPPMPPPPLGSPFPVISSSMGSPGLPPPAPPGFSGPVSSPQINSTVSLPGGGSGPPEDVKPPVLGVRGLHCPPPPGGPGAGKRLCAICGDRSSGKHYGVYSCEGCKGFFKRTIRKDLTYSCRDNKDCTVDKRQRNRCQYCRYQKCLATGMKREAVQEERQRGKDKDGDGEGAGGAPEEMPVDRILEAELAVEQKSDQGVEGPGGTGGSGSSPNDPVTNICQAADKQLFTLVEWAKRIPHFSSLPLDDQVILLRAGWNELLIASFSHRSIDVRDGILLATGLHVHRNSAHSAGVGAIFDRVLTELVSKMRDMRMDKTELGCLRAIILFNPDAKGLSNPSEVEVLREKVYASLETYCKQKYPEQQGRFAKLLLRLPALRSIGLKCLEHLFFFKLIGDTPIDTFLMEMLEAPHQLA

[3] = target: T3, Retinoic acid receptor alpha (Homo sapiens) (UniProt P10276); experiment: Percent transcriptional activation relative to ATRA in CV-1 cells expressing Retinoic acid receptor RAR alpha; format: functional, cell-based; method in brief: as §1
T3 sequence (whole entry): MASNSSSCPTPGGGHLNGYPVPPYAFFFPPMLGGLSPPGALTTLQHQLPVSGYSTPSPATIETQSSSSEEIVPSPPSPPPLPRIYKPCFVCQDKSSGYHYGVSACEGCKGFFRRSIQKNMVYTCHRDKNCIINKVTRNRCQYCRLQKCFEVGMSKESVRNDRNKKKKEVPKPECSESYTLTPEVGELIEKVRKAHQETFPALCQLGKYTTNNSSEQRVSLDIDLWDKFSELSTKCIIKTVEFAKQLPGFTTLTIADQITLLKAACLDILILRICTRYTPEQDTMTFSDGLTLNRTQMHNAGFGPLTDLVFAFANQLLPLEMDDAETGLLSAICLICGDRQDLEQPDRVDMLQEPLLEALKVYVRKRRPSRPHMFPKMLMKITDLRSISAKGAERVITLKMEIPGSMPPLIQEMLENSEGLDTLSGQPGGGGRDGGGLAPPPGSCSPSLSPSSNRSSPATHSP

[4] = target: T4, Retinoic acid receptor beta (Homo sapiens, UniProt P10826); experiment: Transcriptional activation in CV-1 cells expressing Retinoic acid receptor RAR beta; format: functional, cell-based
T4 sequence (P10826 whole entry): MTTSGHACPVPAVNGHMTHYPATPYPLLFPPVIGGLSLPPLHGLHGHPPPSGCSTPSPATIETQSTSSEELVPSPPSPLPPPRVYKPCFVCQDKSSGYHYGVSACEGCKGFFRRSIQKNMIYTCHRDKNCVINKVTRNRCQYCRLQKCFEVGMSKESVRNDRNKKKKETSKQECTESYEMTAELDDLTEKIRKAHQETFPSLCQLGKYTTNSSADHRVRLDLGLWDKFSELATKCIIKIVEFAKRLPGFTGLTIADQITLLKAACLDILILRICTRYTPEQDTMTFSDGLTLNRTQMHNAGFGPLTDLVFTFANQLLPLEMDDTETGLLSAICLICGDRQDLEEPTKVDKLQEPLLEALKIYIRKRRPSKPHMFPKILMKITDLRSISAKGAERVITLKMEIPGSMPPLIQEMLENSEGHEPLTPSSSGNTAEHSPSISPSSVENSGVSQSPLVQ

[5] = target: T5, Retinoic acid receptor RXR-gamma (Homo sapiens, UniProt P48443); experiment: Inhibition of [3H]9-cis-RA binding to Retinoid X receptor RXR gamma
T5 sequence (P48443 whole entry): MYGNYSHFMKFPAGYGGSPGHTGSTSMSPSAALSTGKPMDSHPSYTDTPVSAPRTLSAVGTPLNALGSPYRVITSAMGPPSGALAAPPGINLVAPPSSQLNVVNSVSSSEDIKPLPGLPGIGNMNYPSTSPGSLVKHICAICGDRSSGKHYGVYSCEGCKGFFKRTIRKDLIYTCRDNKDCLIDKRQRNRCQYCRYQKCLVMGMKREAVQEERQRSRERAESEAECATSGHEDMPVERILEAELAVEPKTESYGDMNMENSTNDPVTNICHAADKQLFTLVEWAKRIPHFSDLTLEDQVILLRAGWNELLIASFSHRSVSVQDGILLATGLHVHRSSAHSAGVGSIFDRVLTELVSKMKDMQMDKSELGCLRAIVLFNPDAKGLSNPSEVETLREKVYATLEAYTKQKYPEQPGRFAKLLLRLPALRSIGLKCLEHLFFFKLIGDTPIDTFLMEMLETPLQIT

[6] = target: T6, Retinoic acid receptor RXR-beta (Homo sapiens, UniProt P28702); experiment: Inhibition of [3H]9-cis-RA binding to Retinoid X receptor RXR beta
T6 sequence (P28702 whole entry): T2 sequence (whole entry)

[7] = target: T5, Retinoic acid receptor RXR-gamma; experiment: Transcriptional activation in CV-1 cells expressing Retinoid X receptor RXR gamma; format: functional, cell-based
[8] = target: T7, Retinoic acid receptor alpha (Homo sapiens, UniProt P10276); experiment: Transcriptional activation in CV-1 cells expressing Retinoic acid receptor RAR alpha; format: functional, cell-based
T7 sequence (P10276 whole entry): T3 sequence (whole entry)

[9] = target: T8, Retinoic acid receptor RXR-alpha (Homo sapiens, UniProt P19793); experiment: Inhibition of [3H]9-cis-RA binding to Retinoid X receptor RXR alpha
T8 sequence (P19793 whole entry): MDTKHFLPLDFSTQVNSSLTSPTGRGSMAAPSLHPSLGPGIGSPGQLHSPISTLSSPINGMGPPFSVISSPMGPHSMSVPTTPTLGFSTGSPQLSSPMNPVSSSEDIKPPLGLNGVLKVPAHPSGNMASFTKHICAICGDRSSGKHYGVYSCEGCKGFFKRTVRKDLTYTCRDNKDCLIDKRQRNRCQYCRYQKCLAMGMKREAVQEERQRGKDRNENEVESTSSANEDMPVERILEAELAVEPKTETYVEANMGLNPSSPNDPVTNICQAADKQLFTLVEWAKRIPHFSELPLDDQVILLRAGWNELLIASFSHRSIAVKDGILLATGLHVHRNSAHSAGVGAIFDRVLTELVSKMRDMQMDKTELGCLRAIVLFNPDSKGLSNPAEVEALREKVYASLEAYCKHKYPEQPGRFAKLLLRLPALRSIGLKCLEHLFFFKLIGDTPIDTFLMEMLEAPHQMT

[10] = target: T8, Retinoic acid receptor RXR-alpha; experiment: Transcriptional activation in CV-1 cells expressing Retinoid X receptor RXR alpha; format: functional, cell-based
[11] = target: T6, Retinoic acid receptor RXR-beta; experiment: Transcriptional activation in CV-1 cells expressing Retinoid X receptor RXR beta; format: functional, cell-based
[12] = target: T7, Retinoic acid receptor alpha; experiment: Inhibition of [3H]ATRA binding to Retinoic acid receptor RAR alpha
[13] = target: T4, Retinoic acid receptor beta; experiment: Inhibition of [3H]ATRA binding to Retinoic acid receptor RAR beta
[14] = target: T8, Retinoic acid receptor RXR-alpha; experiment: Transcriptional activation in CV-1 cells expressing Retinoid X receptor RXR alpha; Not active; format: functional, cell-based
[15] = target: T5, Retinoic acid receptor RXR-gamma; experiment: Transcriptional activation in CV-1 cells expressing Retinoid X receptor RXR gamma; Not active; format: functional, cell-based

Efficacy [1] [%]	Efficacy [2] [%]	Efficacy [3] [%]	EC50 [4] [nM]	Ki [5] [nM]	Ki [6] [nM]	Ki [9] [nM]	EC50 [11]	Ki [12] [nM]	Ki [13] [nM]	SMILES	also measured
100	100	100								CC1=C(/C=C/C(C)=C/C=C/C(C)=C/C(=O)O)C(C)(C)CCC1	
93	128	81								CC1=C(/C=C/C(C)=C\C=C\C(C)=C\C(=O)O)C(C)(C)CCC1	
			24	9.3	10.2	4.6	87 nM	63.5	90	CC(/C=C/C=C(\C)c1cc(C(C)(C)C)cc(C(C)(C)C)c1)=C\C(=O)O (stereo in doubt; form 1) [listing 1 of 2 here]	EC50 [7]: 77 nM; EC50 [8]: 65 nM; EC50 [10]: 134 nM
58	27	39								CC(/C=C/C=C(\C)c1cc(C(C)(C)C)cc(C(C)(C)C)c1)=C\C(=O)O (stereo in doubt; form 1) [listing 2 of 2 here]	
			2.2	320	560	223	Not Active	1.1	0.7	CC(/C=C/C=C(\C)c1cc(C(C)(C)C)cc(C(C)(C)C)c1)=C\C(=O)O (stereo in doubt; form 2) [listing 1 of 2 here]	EC50 [14]: Not Active; EC50 [15]: Not Active
48		31								CC(/C=C/C=C(\C)c1cc(C(C)(C)C)cc(C(C)(C)C)c1)=C\C(=O)O (stereo in doubt; form 2) [listing 2 of 2 here]	
